Measured values published in publication PMC6175428 (Journal of Clinical Pharmacology, 2018).
Like-named read-outs stand apart in the source and are kept apart here.

Key:
[1] = assay type: in vivo, human; conditions: for CL/F (total apparent clearance): SNAC after 10th dose, geometric mean (CV)
Outline: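 Adults with hepatic function graded by Child-Pugh took one oral tablet daily for 10 days: 5 mg for 5 days, then 10 mg for 5 days. Each tablet held 300 mg SNAC and was taken with 120 mL water after a ≥6 h fast. Plasma was sampled within 24 h after dosing on days 1 and 10 into K3-EDTA and stored at −20°C. LC-MS/MS used in-line solid-phase preparation and internal-standard peak area ratios, with an LLOQ of 5.00 ng/mL.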

[2] = Urine bioanalysis / renal clearance of semaglutide and SNAC; assay type: in vivo, human; conditions: for CLR (renal clearance): SNAC after 10th dose, geometric mean (CV)
Outline: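 Urine was collected before dosing on day 1 and in fractions after the day-10 dose (0–4, 4–8, 16–24 and 24–36 h) and stored at −20°C. 1% Triton X-100 was added at 1 part per 9 parts urine. Semaglutide and SNAC were measured by the plasma LC-MS/MS assays, with ranges corrected by a factor of 1.111. Renal clearance was reported as the geometric mean (CV) per hepatic function group.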

[3] = system: plasma protein; assay: Plasma protein binding of SNAC; assay type: in vitro ADME, human
Outline: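 Plasma protein binding measured ex vivo by rapid equilibrium dialysis on blood drawn 30 minutes after the day-10 dose. Subjects with normal hepatic function or mild, moderate or severe hepatic impairment received the oral semaglutide/SNAC co-formulation for 10 consecutive days. Food and liquid were withheld for 30 minutes post-dose. The read-out is the fraction of unbound SNAC per subject, summarised as a median per group.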

[4] = subcutaneous once-daily liraglutide; cited from earlier work
[5] = mild hepatic impairment (n = 12)
[6] = moderate hepatic impairment (n = 12)
[7] = normal hepatic function (n = 24)
[8] = severe hepatic impairment (n = 8)

## O=C([O-])CCCCCCCNC(=O)c1ccccc1O.[Na+] [SNAC, sodium N‐(8‐[2‐hydroxybenzoyl]amino) caprylate]
[1]; [5]
  CL/F (total apparent clearance): 195.6 (24.2) L/h
[1]; [6]
  CL/F (total apparent clearance): 105.1 (63.1) L/h
[1]; [7]
  CL/F (total apparent clearance): 275.8 (27.9) L/h
[1]; [8]
  CL/F (total apparent clearance): 78.5 (36.4) L/h
[1]; across the 4 hepatic function groups
  Median tmax of SNAC: approximately 0.5 hours
[1]; day 1 vs day 10 exposure, any hepatic function group
  Accumulation of SNAC: No accumulation
[2]; [5]
  CLR (renal clearance): 0.075 (125.3) L/h
[2]; [6]
  CLR (renal clearance): 0.054 (73.98) L/h
[2]; [7]
  CLR (renal clearance): 0.076 (109.0) L/h
[2]; [8]
  CLR (renal clearance): 0.111 (88.52) L/h
[2]; range of estimated means with 95%CI across hepatic function groups
  Estimated mean CLR of SNAC, range across groups: 0.052 [95%CI, 0.036–0.076]–0.096 [95%CI, 0.059–0.157] L/h
[3]; across the hepatic function groups, samples 30 minutes after dosing on day 10
  Median fraction of unbound SNAC: less than 1%
[3]; all subjects across hepatic function groups
  Plasma protein binding of SNAC: more than 99%

## liraglutide
[4]
  Drug exposure with impaired liver function: not increased

## CC[C@H](C)[C@H](NC(=O)[C@H](Cc1ccccc1)NC(=O)[C@H](CCC(=O)O)NC(=O)[C@H](CCCCNC(=O)COCCOCCNC(=O)COCCOCCNC(=O)CC[C@H](NC(=O)CCCCCCCCCCCCCCCCC(=O)O)C(=O)O)NC(=O)[C@H](C)NC(=O)[C@H](C)NC(=O)[C@H](CCC(N)=O)NC(=O)CNC(=O)[C@H](CCC(=O)O)NC(=O)[C@H](CC(C)C)NC(=O)[C@H](Cc1ccc(O)cc1)NC(=O)[C@H](CO)NC(=O)[C@H](CO)NC(=O)[C@@H](NC(=O)[C@H](CC(=O)O)NC(=O)[C@H](CO)NC(=O)[C@@H](NC(=O)[C@H](Cc1ccccc1)NC(=O)[C@@H](NC(=O)CNC(=O)[C@H](CCC(=O)O)NC(=O)C(C)(C)NC(=O)[C@@H](N)Cc1cnc[nH]1)[C@@H](C)O)[C@@H](C)O)C(C)C)C(=O)N[C@@H](C)C(=O)N[C@@H](Cc1c[nH]c2ccccc12)C(=O)N[C@@H](CC(C)C)C(=O)N[C@H](C(=O)N[C@@H](CCCNC(=N)N)C(=O)NCC(=O)N[C@@H](CCCNC(=N)N)C(=O)NCC(=O)O)C(C)C [Semaglutide, reference compound]
[2]; subjects with normal hepatic function and all hepatic impairment groups
  Semaglutide in urine samples: not detected
